ChEMBL document CHEMBL4673212, “Investigation of synergistic antimicrobial effects of the drug combinations of meropenem and 1,2-benzisoselenazol-3(2H)-one derivatives on carbapenem-resistant Enterobacteriaceae producing NDM-1” (Eur J Med Chem, 2018)
In brackets after ≈: the same amount, converted by molar mass.

Experiments:
[1] = tested on: Escherichia coli; experiment: Synergistic antibacterial activity against Escherichia coli TG1 transformed with IncX3 plasmid expressing blaNDM-1 assessed as fractional inhibitory concentration index in presence of meropenem incubated for overnight by CLSI protocol based assay; format: functional; conditions: time 12 hrs
Procedure, shortened: (§1)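 FIC index from MICs of compound alone, meropenem alone, and the 1:1 (mass) compound–meropenem combination, read by eye after overnight incubation in a CLSI-based assay. FIC index = MICcombo/MICcpd + MICcombo/MICMem. FIC index ≤0.5 counted as synergy. At least triplicate assays. Clinical NDM-1 isolates for 17-39; E. coli TG1 carrying the IncX3 blaNDM-1 plasmid for 15.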

[2] = tested on: Enterobacter cloacae; experiment: Potentiation of meropenem-induced antibacterial activity against carbapenem-resistant Enterobacter cloacae isolate 08 harboring CTX-M-14, TEM-1 and SHV-12 assessed as meropenem MIC by CLSI protocol based assay (reference value: 32 ug/ml); format: functional
[3] = tested on: Enterobacter cloacae; experiment: Potentiation of meropenem-induced antibacterial activity against carbapenem-resistant Enterobacter cloacae isolate 10 harboring CTX-M-14, TEM-1 and SHV-12 assessed as meropenem MIC by CLSI protocol based assay (reference value: 64 ug/ml); format: functional
[4] = tested on: Enterobacter cloacae; experiment: Growth inhibition of carbapenem-resistant Enterobacter cloacae isolate 18 harboring IMP-4 and TEM-1 by CLSI protocol based assay; format: functional
[5] = Growth inhibition of Escherichia coli TG1 transformed with IncX3 plasmid expressing blaNDM-1 incubated for overnight by CLSI protocol based assay; conditions: 12 h
[6] = tested on: Enterobacter cloacae; experiment: Growth inhibition of carbapenem-resistant Enterobacter cloacae isolate 22 harboring CTX-M-14, TEM-1 and SHV-12 by CLSI protocol based assay; format: functional
[7] = tested on: Enterobacter cloacae; experiment: Growth inhibition of carbapenem-resistant Enterobacter cloacae isolate 09 harboring CTX-M-3, CTX-M-14, TEM-1 and SHV-12 by CLSI protocol based assay; format: functional
[8] = tested on: Escherichia coli; experiment: Potentiation of meropenem-induced antibacterial activity against carbapenem-resistant Escherichia coli isolate 33 harboring CTX-M-15 assessed as meropenem MIC by CLSI protocol based assay (reference value: 64 ug/ml); format: functional
[9] = tested on: Escherichia coli; experiment: Growth inhibition of carbapenem-resistant Escherichia coli isolate 33 harboring CTX-M-15 by CLSI protocol based assay; format: functional
[10] = tested on: Morganella morganii; experiment: Growth inhibition of carbapenem-resistant Morganella morganii isolate 23 by CLSI protocol based assay; format: functional
[11] = tested on: Klebsiella oxytoca; experiment: Growth inhibition of carbapenem-resistant Klebsiella oxytoca isolate 16 harboring SHV-12 by CLSI protocol based assay; format: functional
[12] = tested on: Citrobacter freundii; experiment: Potentiation of meropenem-induced antibacterial activity against carbapenem-resistant Citrobacter freundii isolate 43 assessed as meropenem MIC by CLSI protocol based assay (Rvb >= 128 ug/ml); format: functional
[13] = tested on: Enterobacter cloacae; experiment: Synergistic antibacterial activity against carbapenem-resistant Enterobacter cloacae isolate 19 harboring CTX-M-14 and KPC-2 assessed as fractional inhibitory concentration index in presence of meropenem by CLSI protocol based assay; format: functional
[14] = tested on: Klebsiella pneumoniae; experiment: Synergistic antibacterial activity against carbapenem-resistant Klebsiella pneumoniae isolate 04 harboring CTX-M-14, VIM-1, TEM-1 and SHV-12 assessed as fractional inhibitory concentration index in presence of meropenem by CLSI protocol based assay; format: functional; procedure, shortened: as §1
[15] = tested on: Klebsiella oxytoca; experiment: Synergistic antibacterial activity against carbapenem-resistant Klebsiella oxytoca isolate 16 harboring SHV-12 assessed as fractional inhibitory concentration index in presence of meropenem by CLSI protocol based assay; format: functional; procedure, shortened: as §1
[16] = tested on: Citrobacter freundii; experiment: Synergistic antibacterial activity against carbapenem-resistant Citrobacter freundii isolate 35 harboring CTX-M-3, KPC-2 and SHV-12 assessed as fractional inhibitory concentration index in presence of meropenem by CLSI protocol based assay; format: functional
[17] = tested on: Enterobacter cloacae; experiment: Growth inhibition of carbapenem-resistant Enterobacter cloacae isolate 19 harboring CTX-M-14 and KPC-2 by CLSI protocol based assay; format: functional
[18] = tested on: Klebsiella pneumoniae; experiment: Potentiation of meropenem-induced antibacterial activity against carbapenem-resistant Klebsiella pneumoniae isolate 04 harboring CTX-M-14, VIM-1, TEM-1 and SHV-12 assessed as meropenem MIC by CLSI protocol based assay (Rvb >= 128 ug/ml); format: functional
[19] = tested on: Citrobacter freundii; experiment: Growth inhibition of carbapenem-resistant Citrobacter freundii isolate 35 harboring CTX-M-3, KPC-2 and SHV-12 by CLSI protocol based assay; format: functional
[20] = tested on: Morganella morganii; experiment: Synergistic antibacterial activity against carbapenem-resistant Morganella morganii isolate 26 assessed as fractional inhibitory concentration index in presence of meropenem by CLSI protocol based assay; format: functional; procedure, shortened: as §1
[21] = tested on: Citrobacter freundii; experiment: Growth inhibition of carbapenem-resistant Citrobacter freundii isolate 05 harboring SHV-12 by CLSI protocol based assay; format: functional
[22] = tested on: Escherichia coli; experiment: Potentiation of meropenem-induced antibacterial activity against carbapenem-resistant Escherichia coli isolate 06 harboring CTX-M-14, CTX-M-3 and SHV-12 assessed as meropenem MIC by CLSI protocol based assay (Rvb >= 128 ug/ml); format: functional
[23] = tested on: Enterobacter cloacae; experiment: Synergistic antibacterial activity against carbapenem-resistant Enterobacter cloacae isolate 09 harboring CTX-M-3, CTX-M-14, TEM-1 and SHV-12 assessed as fractional inhibitory concentration index in presence of meropenem by CLSI protocol based assay; format: functional; procedure, shortened: as §1
[24] = tested on: Enterobacter cloacae; experiment: Synergistic antibacterial activity against carbapenem-resistant Enterobacter cloacae isolate 08 harboring CTX-M-14, TEM-1 and SHV-12 assessed as fractional inhibitory concentration index in presence of meropenem by CLSI protocol based assay; format: functional; procedure, shortened: as §1
[25] = tested on: Enterobacter cloacae; experiment: Synergistic antibacterial activity against carbapenem-resistant Enterobacter cloacae isolate 27 harboring CTX-M-3, CTX-M-14, TEM-1 and SHV-12 assessed as fractional inhibitory concentration index in presence of meropenem by CLSI protocol based assay; format: functional; procedure, shortened: as §1
[26] = tested on: Klebsiella pneumoniae; experiment: Synergistic antibacterial activity against carbapenem-resistant Klebsiella pneumoniae isolate 14 harboring CTX-M-14, KPC-2 and SHV-12 assessed as fractional inhibitory concentration index in presence of meropenem by CLSI protocol based assay; format: functional; procedure, shortened: as §1
[27] = tested on: Enterobacter cloacae; experiment: Synergistic antibacterial activity against carbapenem-resistant Enterobacter cloacae isolate 22 harboring CTX-M-14, TEM-1 and SHV-12 assessed as fractional inhibitory concentration index in presence of meropenem by CLSI protocol based assay; format: functional; procedure, shortened: as §1
[28] = tested on: Klebsiella oxytoca; experiment: Potentiation of meropenem-induced antibacterial activity against carbapenem-resistant Klebsiella oxytoca isolate 03 harboring SHV-12 assessed as meropenem MIC by CLSI protocol based assay (Rvb >= 128 ug/ml); format: functional
[29] = tested on: Morganella morganii; experiment: Growth inhibition of carbapenem-resistant Morganella morganii isolate 26 by CLSI protocol based assay; format: functional
[30] = tested on: Klebsiella oxytoca; experiment: Growth inhibition of carbapenem-resistant Klebsiella oxytoca isolate 03 harboring SHV-12 by CLSI protocol based assay; format: functional
[31] = tested on: Escherichia coli; experiment: Potentiation of meropenem-induced antibacterial activity against Escherichia coli TG1 transformed with IncX3 plasmid expressing blaNDM-1 assessed as bacterial growth inhibition by measuring meropenem MIC incubated for overnight by CLSI protocol based assay; format: functional; conditions: time 12 hrs
[32] = tested on: Enterobacter cloacae; experiment: Potentiation of meropenem-induced antibacterial activity against carbapenem-resistant Enterobacter cloacae isolate 28 harboring TEM-1 and SHV-12 assessed as meropenem MIC by CLSI protocol based assay (reference value: 32 ug/ml); format: functional
[33] = tested on: Citrobacter freundii; experiment: Potentiation of meropenem-induced antibacterial activity against carbapenem-resistant Citrobacter freundii isolate 05 harboring SHV-12 assessed as meropenem MIC by CLSI protocol based assay (Rvb >= 128 ug/ml); format: functional

## CC(C)(C)OC(=O)NCCn1[se]c2ccccc2c1=O
[1]
  fractional inhibitory concentration index (FICI): 0.047
[2]
  MIC: 4 µg/mL
[3]
  MIC: 8 µg/mL
[4]
  MIC: ≥ 128 µg/mL
[5]
  MIC: >= 128 ug ml-1
[6]
  MIC: ≥ 128 µg/mL
[7]
  MIC: ≥ 128 µg/mL
[8]
  MIC: 8 µg/mL
[9]
  MIC: ≥ 128 µg/mL
[10]
  MIC: ≥ 128 µg/mL
[11]
  MIC: ≥ 128 µg/mL
[12]
  MIC: 16 µg/mL
[13]
  fractional inhibitory concentration index (FICI): 0.25
[14]
  fractional inhibitory concentration index (FICI): 0.5
[15]
  fractional inhibitory concentration index (FICI): 0.13
[16]
  fractional inhibitory concentration index (FICI): 0.13
[17]
  MIC: ≥ 128 µg/mL
[18]
  MIC: 32 µg/mL
[19]
  MIC: ≥ 128 µg/mL
[20]
  fractional inhibitory concentration index (FICI): 0.05
[21]
  MIC: ≥ 128 µg/mL
[22]
  MIC: 8 µg/mL
[23]
  fractional inhibitory concentration index (FICI): 0.13
[24]
  fractional inhibitory concentration index (FICI): 0.16
[25]
  fractional inhibitory concentration index (FICI): 0.16
[26]
  fractional inhibitory concentration index (FICI): 0.13
[27]
  fractional inhibitory concentration index (FICI): 0.25
[28]
  MIC: 8 µg/mL
[29]
  MIC: ≥ 128 µg/mL
[30]
  MIC: ≥ 128 µg/mL
[31]
  MIC: 2 µg/mL
[32]
  MIC: 4 µg/mL
[33]
  MIC: 8 µg/mL

## O=c1c2ccccc2[se]n1-c1ccccc1 [EBSELEN]
[1]
  fractional inhibitory concentration index (FICI): 0.5
[2]
  MIC: 32 µg/mL
[3]
  MIC: 64 µg/mL
[4]
  MIC: ≥ 128 µg/mL
[5]
  MIC: 64 µg/mL (≈ 233 µM)
[6]
  MIC: ≥ 128 µg/mL
[7]
  MIC: ≥ 128 µg/mL
[8]
  MIC: 16 µg/mL
[9]
  MIC: ≥ 128 µg/mL
[10]
  MIC: ≥ 128 µg/mL
[11]
  MIC: ≥ 128 µg/mL
[12]
  MIC: 32 µg/mL
[13]
  fractional inhibitory concentration index (FICI): 2
[14]
  fractional inhibitory concentration index (FICI): 1
[15]
  fractional inhibitory concentration index (FICI): 0.5
[16]
  fractional inhibitory concentration index (FICI): 0.5
[17]
  MIC: ≥ 128 µg/mL
[18]
  MIC: 64 µg/mL
[19]
  MIC: ≥ 128 µg/mL
[20]
  fractional inhibitory concentration index (FICI): 1.5
[21]
  MIC: ≥ 128 µg/mL
[22]
  MIC: 64 µg/mL
[23]
  fractional inhibitory concentration index (FICI): 2
[24]
  fractional inhibitory concentration index (FICI): 1.25
[25]
  fractional inhibitory concentration index (FICI): 2.5
[26]
  fractional inhibitory concentration index (FICI): 2
[27]
  fractional inhibitory concentration index (FICI): 2
[28]
  MIC: 32 µg/mL
[29]
  MIC: ≥ 128 µg/mL
[30]
  MIC: ≥ 128 µg/mL
[31]
  MIC: 16 µg/mL
[32]
  MIC: 64 µg/mL
[33]
  MIC: 16 µg/mL
